The source of these data is ChEMBL document CHEMBL3526063, “Metabolism and pharmacokinetics of JM6 in mice: JM6 is not a prodrug for Ro-61-8048” (Drug Metab Dispos, 2012).

pIC50: −log10 of the molar value. Where only a bound is given, the exact number is not on record here.

Data set [1] deals with Mus musculus. Nature of the data set: Cmax in C57BL/6N mouse at 10 mg/kg, po administered via gavage containing <0.4% Ro-61-8048 by LC-MS/MS analysis. The class given is ADME, organism-based. More on the design: dose 10 mg/kg, route oral. To be noted: in vivo. Summed up: (§1)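 Male C57BL/6N mice were dosed by oral gavage at 10 mL/kg with a fine suspension in 10% hydroxypropyl-β-cyclodextrin in 50 mM phosphate buffer, pH 7. Plasma was taken at non-serial time points (n=3 per time point), extracted with 0.1% formic acid in acetonitrile containing diclofenac as internal standard, and quantified by UPLC-MS/MS. Composite non-compartmental parameters came from mean concentrations; AUClast by linear trapezoid, kel from at least three terminal points.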

A short description of data set [2]: Half life in C57BL/6N mouse at 5 mg/kg, iv administered as single dose containing <0.4% Ro-61-8048 by LC-MS/MS analysis. The class given is ADME, organism-based. More on the design: dose 5 mg/kg, route intravenous. To be noted: in vivo. Summed up:
(§2)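 Single intravenous bolus of 5 mg/kg to male C57BL/6N mice, given as a filtered 1 mg/mL solution in DMSO:PEG400:water 10:50:40 (v/v). Plasma was extracted in acidified acetonitrile with diclofenac as internal standard and analysed by UPLC-MS/MS. Non-compartmental analysis used mean concentrations (n=3 per time point), with C0 back-extrapolated from the first two samples. AUCinf = AUClast + Ct/kel.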

The next data set deals with Liver. Nature of the data set: Metabolic stability in mouse liver microsomes assessed as half life at 1 uM after 5 to 40 mins by LC-MS/MS analysis.
Data set [3] relates to Mus musculus. Nature of the data set: Dose normalised Cmax in C57BL/6N mouse at 10 mg/kg, po administered via gavage containing <0.4% Ro-61-8048 by LC-MS/MS analysis. The class given is ADME, organism-based. More on the design: dose 10 mg/kg, route oral. Conditions: in vivo. Summed up:
as §1

A short description of data set [4]: AUClast in C57BL/6N mouse at 5 mg/kg, iv administered as single dose containing <0.4% Ro-61-8048 by LC-MS/MS analysis. The class given is ADME, organism-based. More on the design: time 0 - last, dose 5 mg/kg, route intravenous. Conditions: plasma. Summed up: as §2
The nature of data set [5]: Oral bioavailability in C57BL/6N mouse treated with JM6 (containing <0.4% Ro-61-8048) at 9 mg/kg and Ro-61-8048 at 1 mg/kg drugs administered via gavage by LC-MS/MS analysis. The class given is ADME, organism-based. Conditions: in vivo. Summed up: (§3)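 Male C57BL/6N mice dosed by oral gavage (10 mL/kg) as fine suspensions in 10% hydroxypropyl-β-cyclodextrin in 50 mM phosphate buffer pH 7; dose formulations verified by LC-MS/MS. Plasma analysed by LC-MS/MS; composite non-compartmental parameters from mean concentrations (n=3 per time point), C0 set to zero. %F = dose-normalised po AUCinf over dose-normalised iv AUCinf, only within linear range.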

A short description of data set [6]: Volume of distribution at steady state in C57BL/6N mouse at 5 mg/kg, iv administered as single dose containing <0.4% Ro-61-8048 by LC-MS/MS analysis. Conditions: in vivo, read-out: Vdss. The class given is ADME, organism-based. More on the design: dose 5 mg/kg, route intravenous. Summed up:
(§4)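 Male C57BL/6N mice given 5 mg/kg iv bolus (1 mg/mL, DMSO:PEG400:water 10:50:40, filtered); dosed material carried Ro-61-8048 as impurity, which was also quantified in plasma. LC-MS/MS after acetonitrile/formic acid extraction; composite non-compartmental analysis of mean concentrations (n=3 per time point), C0 back-extrapolated, kel from ≥3 terminal points.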

The test system of data set [7] is Mus musculus. Nature of the data set: Tmax in C57BL/6N mouse at 10 mg/kg, po administered via gavage containing <0.4% Ro-61-8048 by LC-MS/MS analysis. Conditions: in vivo. The class given is ADME, organism-based. Further details: dose 10 mg/kg, route oral. Summed up: as §3
Data set [8] can be described thus: Mean residence time in C57BL/6N mouse at 5 mg/kg, iv administered as single dose containing <0.4% Ro-61-8048 by LC-MS/MS analysis. The class given is ADME, organism-based. Conditions: in vivo. Further details: dose 5 mg/kg, route intravenous. Summed up:
as §4

The subject of data set [9] is Mus musculus. Nature of the data set: Half life in C57BL/6N mouse at 10 mg/kg, po administered via gavage containing <0.4% Ro-61-8048 by LC-MS/MS analysis. Conditions: in vivo. More on the design: dose 10 mg/kg, route oral. The class given is ADME, organism-based. Summed up:
as §1

The nature of data set [10]: Cmax in mouse at 25 mg/kg, po. The class given is ADME, organism-based. Further details: dose 25 mg/kg, route oral. Conditions: in vivo.
The nature of data set [11]: Plasma protein binding in human at 10 uM for 6 hrs by LC-MS/MS analysis. The class given is ADME, cell-free. To be noted: read-out: PPB. Summed up: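 Equilibrium dialysis: plasma fortified in triplicate (5 and 20 µM rat and mouse; 10 µM human) on donor side, PBS on receiver side; 37°C, 200 rpm, 6 h; both sides by LC-MS/MS.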
Data set [12] is described as follows: Oral bioavailability in C57BL/6N mouse at 0.05 mg/kg administered via gavage by LC-MS/MS analysis. The class given is ADME, organism-based. To be noted: in vivo. Summed up: as §3
A short description of data set [13]: Metabolic stability in mouse liver microsomes assessed as intrinsic clearance at 5 uM after 5 to 40 mins by LC-MS/MS analysis. The class given is ADME. Conditions: read-out: CLH. For orientation: Liver microsomes are a subcellular fraction often used to study metabolism.
Data set [14] is described as follows: AUClast in C57BL/6N mouse at 5 mg/kg, iv administered as single dose by LC-MS/MS analysis. The class given is ADME, organism-based. Further details: time 0 - last, dose 5 mg/kg, route intravenous. To be noted: plasma. Summed up:
as §2

For data set [15], the target named is Kynurenine 3-monooxygenase (Homo sapiens, UniProt O15229). Nature of the data set: Inhibition of human KMO assessed as 3-hydroxykynurenine formation preincubated for 5 mins using 100 uM kynurenine as substrate by LC-MS/MS analysis in presence of 3 mg/ml plasma protein. Summed up:
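Liver mitochondrial KMO (mouse C57 BL/6J or human), 0.3 mg protein/mL in 100 mM potassium phosphate pH 7.4, 200 µM NADPH, NADPH-regenerating system, plus 3 mg/mL plasma protein. Compound pre-incubated 5 min at 25°C; 100 µM kynurenine started reaction for 40 min (mouse) or 60 min (human); TCA stop; 3-hydroxykynurenine by LC-MS/MS. IC50 from 8-point 3-fold series, triplicates, n≥2.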

Data set [16] can be described thus: Tmax in C57BL/6N mouse at 0.05 mg/kg, po administered via gavage by LC-MS/MS analysis. The class given is ADME, organism-based. More on the design: dose 0.05 mg/kg, route oral. Conditions: in vivo. Summed up: as §3
In data set [17] the test system is Mus musculus. Nature of the data set: Dose normalised AUC in C57BL/6N mouse at 0.05 mg/kg, po administered via gavage by LC-MS/MS analysis. The class given is ADME, organism-based. Further details: dose 0.05 mg/kg, route oral. Conditions: in vivo. Summed up: as §1
Data set [18] is described as follows: Half life in C57BL/6N mouse at 5 mg/kg, iv administered as single dose by LC-MS/MS analysis. Conditions: in vivo. More on the design: dose 5 mg/kg, route intravenous. The class given is ADME, organism-based. Summed up: as §2
Data set [19] can be described thus: Cmax in mouse at 25 mg/kg/day, po. The class given is ADME, organism-based. Further details: dose 25 mg/kg/day, route oral. Conditions: in vivo.
Data set [20] concerns the target Kynurenine 3-monooxygenase (Rattus norvegicus, UniProt O88867). Nature of the data set: Inhibition of Wistar rat KMO assessed as 3-hydroxykynurenine formation preincubated for 5 mins using 100 uM kynurenine as substrate by LC-MS/MS analysis in presence of 3 mg/ml plasma protein. Summed up: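 KMO from Wistar rat liver (0.3 mg protein/ml) preincubated 5 min at 25°C with compound plus 3 mg/mL plasma protein in 100 mM potassium phosphate pH 7.4, 200 µM NADPH, G6PDH regenerating system. Started with 100 µM kynurenine, 40 min, stopped with TCA; 3-hydroxykynurenine by LC-MS/MS. 8-point 3-fold dilutions; triplicates, ≥2 runs.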

The nature of data set [21]: Mean residence time in C57BL/6N mouse at 5 mg/kg, iv administered as single dose by LC-MS/MS analysis. The class given is ADME, organism-based. More on the design: dose 5 mg/kg, route intravenous. To be noted: in vivo. Summed up: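 Male C57BL/6N mice given 5 mg/kg iv bolus as 1 mg/mL filtered solution in DMSO:PEG400:water 10:50:40. Plasma extracted with acidified acetonitrile (diclofenac IS), analysed by LC-MS/MS. Composite non-compartmental parameters from mean concentrations (n=3 per time point); C0 back-extrapolated from first two points; kel from at least last three concentrations.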

Data set [22] has as its system Mus musculus. Nature of the data set: Dose normalised AUC in C57BL/6N mouse at 5 mg/kg, iv administered as single dose by LC-MS/MS analysis. The class given is ADME, organism-based. To be noted: in vivo. More on the design: dose 5 mg/kg, route intravenous. Summed up: as §2

Kynurenine 3-monooxygenase (Homo sapiens, UniProt O15229), sequence (O15229 whole entry): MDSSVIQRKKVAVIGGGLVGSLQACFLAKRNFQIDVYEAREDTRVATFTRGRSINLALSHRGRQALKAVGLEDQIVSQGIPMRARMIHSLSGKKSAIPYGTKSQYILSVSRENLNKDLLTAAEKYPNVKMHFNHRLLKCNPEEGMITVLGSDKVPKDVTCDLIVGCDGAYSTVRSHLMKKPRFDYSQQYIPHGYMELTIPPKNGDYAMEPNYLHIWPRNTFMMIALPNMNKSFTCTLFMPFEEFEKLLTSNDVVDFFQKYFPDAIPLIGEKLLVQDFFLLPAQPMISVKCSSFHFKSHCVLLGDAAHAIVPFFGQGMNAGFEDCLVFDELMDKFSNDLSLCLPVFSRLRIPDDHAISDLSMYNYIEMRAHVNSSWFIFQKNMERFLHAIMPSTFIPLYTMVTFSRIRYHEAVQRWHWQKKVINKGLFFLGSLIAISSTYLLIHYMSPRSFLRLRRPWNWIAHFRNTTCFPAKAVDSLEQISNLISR
Kynurenine 3-monooxygenase (Rattus norvegicus, UniProt O88867), sequence (O88867 whole entry): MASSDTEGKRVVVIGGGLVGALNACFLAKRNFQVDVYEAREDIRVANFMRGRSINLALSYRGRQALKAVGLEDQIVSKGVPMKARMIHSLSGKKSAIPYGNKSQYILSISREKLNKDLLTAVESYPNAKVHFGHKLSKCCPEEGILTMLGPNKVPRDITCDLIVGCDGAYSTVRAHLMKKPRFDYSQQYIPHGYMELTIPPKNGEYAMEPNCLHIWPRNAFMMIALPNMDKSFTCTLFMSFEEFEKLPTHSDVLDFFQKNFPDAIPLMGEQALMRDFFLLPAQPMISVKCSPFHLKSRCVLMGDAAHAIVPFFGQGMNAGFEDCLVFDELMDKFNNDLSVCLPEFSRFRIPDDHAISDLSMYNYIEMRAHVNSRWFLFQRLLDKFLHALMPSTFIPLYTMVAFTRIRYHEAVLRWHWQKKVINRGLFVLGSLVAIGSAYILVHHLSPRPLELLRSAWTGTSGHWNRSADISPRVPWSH

Take `COc1ccc(S(=O)(=O)Nc2nc(-c3cccc([N+](=O)[O-])c3)c(CN3CCCCC3)s2)cc1OC`: the peak concentration (Cmax) (usually the highest concentration seen after dosing) in the data set with Mus musculus [1] stood at 100 nM; in [10], 3400 nM. For the same compound, in data set [2], the half-life (in general, the time in which the quantity being followed falls by half) was 43.2 min. Moreover, the figures for the t1/2 in the data set with Liver and in the data set on Mus musculus [9] were 12 min and 66 min, respectively. Further, in the data set with Mus musculus [3], the Cmax/dose stood at 110 nM. In addition, the AUC(0-t) – broadly, exposure summed from dosing to a finite time, without extrapolation to infinity – in data set [4] stood at 5.2 µM·h. The bioavailability (in general, the share of a dose that reaches the circulation, judged against a reference dose that is usually intravenous) in [5] was determined as 7.8%. Further, the Vd in data set [6] was 0.37 L/kg. Further, the Tmax (in general, the time at which the peak concentration occurs) in the data set on Mus musculus [7] turned out to be 30 min. For the same compound, the MRT (commonly a mean duration of stay, worked out from the concentration-time curve) in data set [8] turned out to be 12 min.

As for `COc1ccc(S(=O)(=O)Nc2nc(-c3cccc([N+](=O)[O-])c3)cs2)cc1OC`, the fraction unbound at 6 h, 10 µM in data set [11] was less than 0.01. Besides, the bioavailability in data set [12] came to 70%. Also, in [13], the microsomal CLint at 5 µM is less than 29 µL/min/mg. In addition, the AUC(0-t) in data set [14] amounted to 510 µM·h. For the same compound, the results for the pIC50 in [15] and in [20] were less than 4.52 and 5.10, respectively. For the same compound, in data set [16], the time to peak (Tmax) was determined as 30 min. Moreover, the figures for the AUC/dose with Mus musculus [17] and in the data set with Mus musculus [22] were 90000 nM·kg·h/mg and 130000 nM·kg·h/mg, respectively. In [18], this compound gave a half-life of 390 min. Further, in [19], the peak level (Cmax) was 280 nM. The same compound had an MRT in [21] of 498 min.
